# FN deposit inh: fibronectin deposition inhibition; AID 743247; AH1F fibroblasts, Alexa488-fibronectin deposition fluorescence, overnight; inhibition, % at 12.6 µM; actives 0.086% (n = 350,000);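 active means mean inhibition across replicates of 30% or more, regardless of how many single replicates reach that level; inconclusive means mean under 30% yet at least half of replicates reach 30%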;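 further: positive control wells lacked labelled fibronectin entirely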
#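 Schedule: 1 h cell adhesion before compound, then overnight fibronectin incubation; test system: AH1F fibroblast monolayer depositing Alexa488-labelled fibronectin into matrix; quantity: 10000 AH1F cells per well; probe or stimulus: fluorescent fibronectin at 24 nM final; signal: fluorescence, ex 485 nm, em 525 nm; evaluation: percent inhibition as loss of matrix-bound fibronectin fluorescence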
# PfHsp90 yeast 2: inhibits growth of yeast expressing Plasmodium falciparum Hsp90; S. cerevisiae expressing PfHsp90, BacTiter-Glo ATP, 48 h; yeast lacking PDR1 and PDR3 efflux regulators; inhibition, % at 9.4 µM; actives 0.32% (n = 310,000); AID 504621;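 active means every replicate shows inhibition above about 80%, whatever the replicate mean, limit read from the data; inconclusive means mean inhibition reaches the set limit but some replicate falls short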;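 further: 0% = DMSO neutral controls and 100% = 20 µM radicicol positive controls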
# PglD DTNB: PglD (C. jejuni) enzyme inhibition; actives 0.098% (n = 360,000); AID 602405; purified PglD enzyme, DTNB colorimetric CoA detection; inhibition, % at 12.5 µM; in the data active means inhibition above about 16%, passing the limit was not always enough; inconclusive means no clear call, values can overlap the other calls
# CSC inhib: blocks cancer stem cells; cancer stem cell-like cells viability, luminescence; inhibition, % at 7.5 µM; actives 1.1% (n = 300,000); in the data active means inhibition above about 75%; inconclusive means no clear call, values can overlap the other calls; tested in HMLE shEcad cells
# SKKanGAS inh: blocks kanamycin growth of S. pyogenes SKKanGAS strain; BacTiter-Glo, 6 h; inhibition, % at 7.5 µM; actives 1.3% (n = 300,000); AID 1662;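 active means mean replicate score, as percent of positive control median, at least 50; inconclusive means mean below 50 but one replicate at or above 50; inactive means mean and every replicate below 50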;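 further: strain carries kanamycin resistance gene driven by streptokinase promoter and grows in 40 µg/ml kanamycin; loss of luminescence reflects streptokinase promoter inhibition or plain growth inhibition; 0% = median of DMSO wells and 100% = positive control at its reference dose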
# Rtt109 Vps75: C. albicans Rtt109 histone acetyltransferase inhibition | actives 0.16% (n = 330,000) | purified Rtt109/Vps75, ThioGlo CoA-SH fluorescence, 4 h | inhibition, % at 34.9 µM;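 active means inhibition of at least 50% in every replicate; inconclusive means best replicate reaches 50% inhibition but some replicates fall short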
# Target sequence (Q5AAJ8 whole entry, looked up): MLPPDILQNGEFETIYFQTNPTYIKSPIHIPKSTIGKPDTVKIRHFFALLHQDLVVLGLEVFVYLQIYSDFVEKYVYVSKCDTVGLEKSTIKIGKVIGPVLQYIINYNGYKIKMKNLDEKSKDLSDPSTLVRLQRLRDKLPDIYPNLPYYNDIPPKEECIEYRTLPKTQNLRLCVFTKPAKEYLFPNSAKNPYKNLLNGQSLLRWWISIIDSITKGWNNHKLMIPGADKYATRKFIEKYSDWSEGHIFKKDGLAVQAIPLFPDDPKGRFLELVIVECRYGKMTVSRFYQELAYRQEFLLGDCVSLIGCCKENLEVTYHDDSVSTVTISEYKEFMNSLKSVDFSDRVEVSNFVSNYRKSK
# Numbers without * were called inactive; u = inconclusive; x = no result given. This is a sample that favours compounds with a hit; in the whole collection about 1.7% have one here.
SMILES,FN deposit inh,PfHsp90 yeast 2,PglD DTNB,CSC inhib,SKKanGAS inh,Rtt109 Vps75
COc1ccc(O)c(/C=N/NC(=O)c2ccc(CSc3nc(C)cc(C)n3)cc2)c1,12.6,9.6,x,109.5*,16.2,-0.4
COc1ccc(CN(C)C[C@H]2Oc3c(NS(=O)(=O)c4ccc(F)cc4)cccc3C(=O)N([C@@H](C)CO)C[C@H]2C)cc1,x,x,-2.5,x,x,x
CC(C)NC(=O)N(C)C[C@@H]1Oc2ccc(NC(=O)Cc3cn(C)c4ccccc34)cc2C(=O)N([C@@H](C)CO)C[C@@H]1C,x,x,3.1,x,x,x
CCCN(CCC)S(=O)(=O)c1ccc(C(=O)Nc2nnc(CSC)o2)cc1,-15.3,-1.4,-5.2,37.0,28.1,8.5
CCOC(=O)c1cccc(C2=CC(=O)C[C@H](c3ccc(Cl)cc3)C2)c1,7.2,-0.5,-0.5,76.8*,x,-9.2
O=C(C[C@@H]1CC[C@H]2[C@@H](COC[C@H](O)CN2C(=O)Nc2ccc(Cl)cc2)O1)NC1Cc2ccccc2C1,-14.5,x,-12.9,x,x,x
COc1ccc(/C=C2\SC(=Nc3ccccc3)NC2=O)cc1,x,x,x,-4.1,5.8,x
O=c1cc(-c2ccc(O)c(-c3c(O)cc(O)c4c(=O)cc(-c5ccc(O)cc5)oc34)c2)oc2cc(O)cc(O)c12,-6.1,-6.4,-1.3,15.6,61.9*,4.0
Cc1ccc(/C=N/Nc2cc(C)nc(NCc3ccccc3)n2)cc1,-1.3,-0.4,x,97.4*,11.0,9.4
Cc1c(O)cc2c(c1O)C(=O)CC(c1ccccc1)O2 (stereo not drawn),x,27.9,2.1,76.8*,2.8,-1.4
Cc1ccc(-c2csc3nc[nH]c(=S)c23)cc1C,x,-34.4,-2.3,-1.5,93.0*,0.7
Cc1ccccc1/C=N/Nc1nc2ccccc2[nH]1,-5.6,-5.3,x,-26.0,67.7*,x
CCOc1ccc2nc(N3CCCCCC3)sc2c1,x,-28.8,2.5,18.0,-2.7,-12.9
Cc1ccc(S(=O)(=O)NCC[C@@H]2CC[C@@H](NC(=O)CC3CC3)[C@@H](CO)O2)cc1,4.2,x,-1.2,x,x,x
COc1ccc(CCNC(=O)CN2C(=O)NC3(CCCCC3C)C2=O)cc1 (stereo not drawn),-6.5,-2.4,2.5,-3.0,x,51.1*
O=C1/C(=C\c2ccc(-c3ccccc3Cl)o2)SC(=S)N1CC1CCCO1 (stereo not drawn),-18.7,-0.8,4.6,3.2,5.5,-7.6
O=C1C(Cl)=C(NCCCO)C(=O)c2ccccc21,x,-3.2,-0.8,24.5,6.4,8.9
Cc1ccc(C(=O)N/N=C\c2ccc(-c3ccc(Cl)c(Cl)c3)o2)cn1,-0.3,-12.1,-2.8,75.9*,0.3,-4.6
CCN(CC)CCn1c2c(c(SCC(=O)Nc3ccc(C(C)C)cc3)nc1=O)CCCC2,1.7,9.4,-0.3,5.8,-0.8,11.8
C[C@H]1CN([C@@H](C)CO)C(=O)Cc2cc(NS(=O)(=O)c3ccc(F)cc3)ccc2O[C@@H]1CN(C)C(=O)Nc1ccc(C(F)(F)F)cc1,x,x,-2.8,x,x,x
CN1c2ccc(-c3ccccc3)cc2[C@@H]2[C@@H](CCN2C(=O)CN2CCOCC2)[C@@H]1CO,30.0*,x,2.1,x,x,x
CC1CCCCN1S(=O)(=O)c1ccc(C(=O)Nc2nnc(-c3ccncc3)o2)cc1 (stereo not drawn),x,2.7,x,28.5,26.7,x
C[C@@H]1CCCCO[C@@H](CN(C)C(=O)C2CCCCC2)[C@H](C)CN([C@@H](C)CO)C(=O)c2cc(NS(=O)(=O)c3ccc(F)cc3)ccc2O1,-6.2,x,1.1,x,x,x
Cc1cc(F)ccc1S(=O)(=O)Nc1ccccc1C(=O)Nc1ccccc1-c1nc2ccccc2[nH]1,x,8.8,-3.3,79.0*,58.0*,2.1
CCN(CC)c1ccc(/C=N/NC(=O)c2ccc3nc[nH]c3c2)c(O)c1,x,-72.7,-9.1,106.5*,5.8,-2.6
SMILES,FN deposit inh,PfHsp90 yeast 2,PglD DTNB,CSC inhib,SKKanGAS inh,Rtt109 Vps75
COc1ccccc1CNC(=O)C[C@H]1C[C@@H]2c3cc(NS(C)(=O)=O)ccc3O[C@@H]2[C@@H](CO)O1,-27.1,x,-2.5,x,x,x
O=C(OCC(=O)N1CCN(C(=O)c2ccco2)CC1)c1cc(-c2cccc(Br)c2)nc2ccccc12,-22.3,100.4*,-4.0,5.1,53.4*,-0.7
Nc1ccc(Sc2ccc([N+](=O)[O-])cc2)cc1,7.8,13.6,x,6.3,-2.7,x
O=C(CNC(=O)c1ccccc1Br)N/N=C\c1cc([N+](=O)[O-])cc(Br)c1O,-7.3,-22.3,4.2,26.7,58.7*,9.7
O=C(COc1ccc(-c2ccccc2)cc1)N/N=C/c1cc(O)ccc1Br,0.5,-25.6,x,89.1*,98.2*,x
O=C(N/N=C/c1ccc(OC2CSC2)cc1)c1ccccc1,x,9.3,0.0,88.5*,-7.3,-15.1
C[C@H]1CN([C@@H](C)CO)C(=O)Cc2cc(NC(=O)C3CC3)ccc2O[C@@H]1CN(C)C(=O)Nc1ccc2c(c1)OCO2,x,x,-2.4,x,x,x
COc1cccc2sc(Nc3nnc(-c4ccc(F)cc4)o3)nc12,-1.5,-58.9,1.7,107.2*,88.3*,-0.9
C[C@@H]1CN([C@H](C)CO)S(=O)(=O)c2ccc(C#CC3(O)CCCC3)cc2O[C@@H]1CN(C)C(=O)c1ccncc1,7.2,x,-1.7,x,x,x
CCOC(=O)c1[nH]c2ccc(F)cc2c1NC(=O)c1ccccc1C(=O)O,-2.4,4.5,5.2,-14.3,84.4*,0.3
COc1cc(OC)cc(C(=O)Nc2ccc3nc4n(c(=O)c3c2)CCCCC4)c1,4.9,5.3,2.1,42.9,6.3,0.7
Cc1ccc(C(=O)Nc2ncc(Cc3ccccc3)s2)o1,-3.6,19.7,-4.0,96.8*,23.1,1.9
O=S(=O)(N[C@H]1CC[C@H](CCn2cc(-c3ccccn3)nn2)O[C@@H]1CO)c1cccc(F)c1,-2.8,x,-0.1,x,x,x
CCC(C(=O)N1CCC(N2CCCCC2)CC1)n1nc(C)c2sc3ccccc3c2c1=O (stereo not drawn),-0.5,-1.9,2.9,6.8,52.6*,9.0
COC(=O)c1ccc2c(c1)C(C)(C)C(/C=C/c1ccccc1O)=[N+]2C,x,17.2,x,78.3*,6.4,1.0
C[C@@H]1CCCCO[C@H](CN(C)C(=O)Nc2ccc3c(c2)OCO3)[C@H](C)CN([C@@H](C)CO)C(=O)c2cc(NC(=O)CCCN(C)C)ccc2O1,x,x,-1.1,x,x,x
COc1ccc(N(C(=O)CCl)C(C(=O)NCCc2ccccc2)c2cccs2)cc1 (stereo not drawn),25.0,-52.8,4.5,110.7*,-5.3,10.1
CCCCCCCC(=O)NNC(=O)Cc1ccccc1,x,7.9,3.4,-10.9,-6.9,8.6
O=C1CC(N(CCc2ccccc2)C(=S)Nc2ccccc2)C(=O)N1c1ccccc1 (stereo not drawn),x,-9.7,x,78.6*,20.8,5.9
O=C(c1ccccc1)c1nn(-c2ccccc2)c(=O)cc1C(F)(F)F,x,-100.6,5.4,4.0,-0.6,1.4
Cc1ccc(S(=O)(=O)Nc2ccc3c(c2)C(=O)N([C@@H](C)CO)C[C@H](C)[C@H](CN(C)S(C)(=O)=O)O3)cc1,0.2,x,2.7,x,x,x
CC(C)C[C@H](NC(=O)c1[nH]cnc1C(=O)N[C@@H](C)c1ccccc1)C(=O)OCc1ccccc1,x,5.5,-0.9,0.3,74.6*,2.0
